Results as given in ChEMBL document CHEMBL1154871, “Synthesis of new spiroindolinones incorporating a benzothiazole moiety as antioxidant agents” (Eur J Med Chem, 2010).
Blank lines part the entries; values can stand above or below the compound they belong to.

What was measured:
Format in all cases: functional
[1] = Antioxidant activity assessed as reduction of […]/ferricyanide complex after 20 mins by spectrophotometry
How it was run: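 Compounds (1.6–6.25 mM) mixed with 0.2 M phosphate buffer, pH 6.6, and 1% potassium ferricyanide, 20 min at 50 °C. Stopped with 1% TCA and centrifuged at 2790 g for 10 min. Supernatant plus water and 0.1% FeCl3 read at 700 nm. EC50 is the concentration giving absorbance 0.5. Mean ± SD of triplicates.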

[2] = tested on: Radical scavenging activity; test: Antioxidant activity assessed as DPPH radical scavenging activity after 30 mins by spectrophotometry
How it was run: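 Test compounds (0.2–6.25 mM) dissolved in DMSO, added to 6×10^-5 M methanolic DPPH. Mixture held 30 min at room temperature in the dark, then absorbance read at 517 nm against methanol. Scavenging % = [1 − A_sample/A_control] × 100, with a negative control lacking sample. Triplicates averaged; EC50 taken from dose–response.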

[3] = Antioxidant activity assessed as inhibition of Fe(3+)/ascorbate-induced lipid peroxidation in liposomes after 1 hr by TBARS assay
How it was run: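 Lecithin liposomes were sonicated in 10 mmol/L phosphate buffer, pH 7.4. Final mix: 3.08 mg liposome/mL, 123.2 µmol FeCl3, 123.2 µmol ascorbic acid, test compound 0.025–0.4 mM. Incubated 1 h at 37 °C. MDA measured by TBA reaction; n-butanol layer read at 532 nm against a lecithin-free blank. EC50 is the concentration reducing TBARS to 50% of control.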

[4] = Antioxidant activity assessed as trolox equivalent of ABTS free radical scavenging activity after 6 mins by […]
How it was run: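 ABTS radical cation solution was added to compounds (0.2–6.25 mM). Decrease in absorbance at 734 nm was read exactly 6 min after mixing, with ethanol blanks. A Trolox standard curve (final 0–20 µM in ethanol) gives TEAC, the mM Trolox equivalent to 1 mM compound. Run in triplicate.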

SF-268 = test: Growth inhibition in human SF268 cells assessed as viable cells at 10 uM after 48 hrs by sulforhodamine B assay; conditions: SF-268, 48 h, read-out: Activity
SF-539 = test: Growth inhibition in human SF539 cells assessed as viable cells at 10 uM after 48 hrs by sulforhodamine B assay; conditions: SF-539, 48 h, read-out: Activity
SNB-19 = test: Growth inhibition in human SNB19 cells assessed as viable cells at 10 uM after 48 hrs by sulforhodamine B assay; conditions: SNB-19, 48 h, read-out: Activity
SNB-75 = test: Growth inhibition in human SNB75 cells assessed as viable cells at 10 uM after 48 hrs by sulforhodamine B assay; conditions: SNB-75, 48 h, read-out: Activity
U-251 = test: Growth inhibition in human U251 cells assessed as viable cells at 10 uM after 48 hrs by sulforhodamine B assay; conditions: U-251, 48 h, read-out: Activity
How it was run: (§1)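 NCI 60-line screen, single dose 10^-5 M, 48 h continuous exposure. Cells grown in RPMI 1640 with 5% FBS and 2 mM L-glutamine, plated at 5000–40,000 cells/well and preincubated 24 h at 37 °C, 5% CO2. Drug stocks in DMSO. Endpoint: TCA fixation, SRB staining, absorbance at 515 nm. Growth % relative to untreated controls and time-zero plates.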

OVCAR-5 = test: Growth inhibition in human OVCAR5 cells assessed as viable cells at 10 uM after 48 hrs by sulforhodamine B assay; conditions: OVCAR-5, 48 h, read-out: Activity
MCF7 = test: Growth inhibition in human MCF7 cells assessed as viable cells at 10 uM after 48 hrs by sulforhodamine B assay; conditions: MCF7, 48 h, read-out: Activity; how it was run: as §1
MDA-MB-231 = test: Growth inhibition in human MDA-MB-231/ATCC cells assessed as viable cells at 10 uM after 48 hrs by sulforhodamine B assay; conditions: MDA-MB-231, 48 h, read-out: Activity; how it was run: as §1
CAKI-1 = test: Growth inhibition in human Caki1 cells assessed as viable cells at 10 uM after 48 hrs by sulforhodamine B assay; conditions: CAKI-1, 48 h, read-out: Activity; how it was run: as §1
UO-31 = test: Growth inhibition in human UO31 cells assessed as viable cells at 10 uM after 48 hrs by sulforhodamine B assay; conditions: UO-31, 48 h, read-out: Activity; how it was run: as §1
BT-549 = test: Growth inhibition in human BT549 cells assessed as viable cells at 10 uM after 48 hrs by sulforhodamine B assay; conditions: BT-549, 48 h, read-out: Activity; how it was run: as §1
UACC-62 = test: Growth inhibition in human UACC62 cells assessed as viable cells at 10 uM after 48 hrs by sulforhodamine B assay; conditions: UACC-62, 48 h, read-out: Activity
DU-145 = test: Growth inhibition in human DU145 cells assessed as viable cells at 10 uM after 48 hrs by sulforhodamine B assay; conditions: DU-145, 48 h, read-out: Activity; how it was run: as §1
MDA-MB-435 = test: Growth inhibition in human MDA-MB-435 cells assessed as viable cells at 10 uM after 48 hrs by sulforhodamine B assay; conditions: MDA-MB-435, 48 h, read-out: Activity
A498 = test: Growth inhibition in human A498 cells assessed as viable cells at 10 uM after 48 hrs by sulforhodamine B assay; conditions: A498, 48 h, read-out: Activity; how it was run: as §1
M14 = test: Growth inhibition in human M14 cells assessed as viable cells at 10 uM after 48 hrs by sulforhodamine B assay; conditions: M14, 48 h, read-out: Activity; how it was run: as §1
[5] = Growth inhibition in human Hs 578T cells assessed as viable cells at 10 uM after 48 hrs by sulforhodamine B assay; conditions: read-out: Activity; how it was run: as §1
NCI/ADR-RES = test: Growth inhibition in human NCI/ADR-RES cells assessed as viable cells at 10 uM after 48 hrs by sulforhodamine B assay; conditions: read-out: Activity; how it was run: as §1
TK-10 = test: Growth inhibition in human TK10 cells assessed as viable cells at 10 uM after 48 hrs by sulforhodamine B assay; conditions: TK-10, 48 h, read-out: Activity; how it was run: as §1
T47D = test: Growth inhibition in human T47D cells assessed as viable cells at 10 uM after 48 hrs by sulforhodamine B assay; conditions: read-out: Activity
OVCAR-8 = test: Growth inhibition in human OVCAR8 cells assessed as viable cells at 10 uM after 48 hrs by sulforhodamine B assay; conditions: OVCAR-8, 48 h, read-out: Activity
SF-295 = test: Growth inhibition in human SF295 cells assessed as viable cells at 10 uM after 48 hrs by sulforhodamine B assay; conditions: SF-295, 48 h, read-out: Activity
SK-MEL-28 = test: Growth inhibition in human SK-MEL-28 cells assessed as viable cells at 10 uM after 48 hrs by sulforhodamine B assay; conditions: SK-MEL-28, 48 h, read-out: Activity; how it was run: as §1
OVCAR-3 = test: Growth inhibition in human OVCAR-3 cells assessed as viable cells at 10 uM after 48 hrs by sulforhodamine B assay; conditions: OVCAR-3, 48 h, read-out: Activity
Malme-3M = test: Growth inhibition in human MALME-3M cells assessed as viable cells at 10 uM after 48 hrs by sulforhodamine B assay; conditions: read-out: Activity
UACC-257 = test: Growth inhibition in human UACC257 cells assessed as viable cells at 10 uM after 48 hrs by sulforhodamine B assay; conditions: UACC-257, 48 h, read-out: Activity
MDA-MB-468 = test: Growth inhibition in human MDA-MB-468 cells assessed as viable cells at 10 uM after 48 hrs by sulforhodamine B assay; conditions: MDA-MB-468, 48 h, read-out: Activity; how it was run: as §1
SK-MEL-5 = test: Growth inhibition in human SK-MEL-5 cells assessed as viable cells at 10 uM after 48 hrs by sulforhodamine B assay; conditions: SK-MEL-5, 48 h, read-out: Activity
IGROV-1 = test: Growth inhibition in human IGROV1 cells assessed as viable cells at 10 uM after 48 hrs by sulforhodamine B assay; conditions: IGROV-1, 48 h, read-out: Activity
LOX IMVI = test: Growth inhibition in human LOXIMVI cells assessed as viable cells at 10 uM after 48 hrs by sulforhodamine B assay; conditions: read-out: Activity
SN12C = test: Growth inhibition in human SN12C cells assessed as viable cells at 10 uM after 48 hrs by sulforhodamine B assay; conditions: read-out: Activity; how it was run: as §1
786-0 = test: Growth inhibition in human 786-0 cells assessed as viable cells at 10 uM after 48 hrs by sulforhodamine B assay; conditions: 786-0, 48 h, read-out: Activity; how it was run: as §1
PC-3 = test: Growth inhibition in human PC3 cells assessed as viable cells at 10 uM after 48 hrs by sulforhodamine B assay; conditions: PC-3, 48 h, read-out: Activity; how it was run: as §1
ACHN = test: Growth inhibition in human ACHN cells assessed as viable cells at 10 uM after 48 hrs by sulforhodamine B assay; conditions: read-out: Activity; how it was run: as §1
SK-MEL-2 = test: Growth inhibition in human SK-MEL-2 cells assessed as viable cells at 10 uM after 48 hrs by sulforhodamine B assay; conditions: SK-MEL-2, 48 h, read-out: Activity
SK-OV-3 = test: Growth inhibition in human SKOV3 cells assessed as viable cells at 10 uM after 48 hrs by sulforhodamine B assay; conditions: SK-OV-3, 48 h, read-out: Activity; how it was run: as §1
OVCAR-4 = test: Growth inhibition in human OVCAR4 cells assessed as viable cells at 10 uM after 48 hrs by sulforhodamine B assay; conditions: OVCAR-4, 48 h, read-out: Activity

- EC50 [1]: 1360 µM
- EC50 [2]: 1300 µM
- EC50 [3]: 41 µM
- EC50 [4]: 1020 µM
Structure (SMILES): Cc1ccc2c(c1)C1(Nc3ccccc3S1)C(=O)N2 (configuration not stated)

- EC50 [1]: 510 µM
- EC50 [2]: 1780 µM
- EC50 [3]: 49 µM
- EC50 [4]: 1030 µM
Structure (SMILES): O=C1Nc2ccc(Cl)cc2C12Nc1ccccc1S2 (configuration not stated)
- viability at 10 µM (SF-268): 83.2%
- viability at 10 µM (SF-539): 97.4%
- viability at 10 µM (SNB-19): 107%
- viability at 10 µM (SNB-75): 55.8%
- viability at 10 µM (U-251): 98.5%

The remaining lines, values behind:

Structure (SMILES): O=C1Nc2ccc([N+](=O)[O-])cc2C12Nc1ccccc1S2 (configuration not stated)
- EC50 [1]: 800 µM
- EC50 [2]: 1300 µM
- EC50 [3]: 87 µM
- EC50 [4]: 1630 µM

Structure (SMILES): Cc1ccc2c(c1)C1(Nc3ccccc3S1)C(=O)N2C (configuration not stated)
- EC50 [1]: 700 µM
- EC50 [2]: 980 µM
- EC50 [3]: 34 µM
- EC50 [4]: 980 µM

Structure (SMILES): CN1C(=O)C2(Nc3ccccc3S2)c2cc(OC(F)(F)F)ccc21 (configuration not stated)
- viability at 10 µM (OVCAR-5): 121%
- viability at 10 µM (MCF7): 82.8%
- viability at 10 µM (MDA-MB-231): 96.2%
- viability at 10 µM (CAKI-1): 96.8%
- viability at 10 µM (UO-31): 58.3%
- viability at 10 µM (BT-549): 108%
- viability at 10 µM (UACC-62): 80.4%
- viability at 10 µM (DU-145): 107%
- viability at 10 µM (MDA-MB-435): 100%
- viability at 10 µM (A498): 108%
- viability at 10 µM (M14): 102%
- viability at 10 µM [5]: 92.4%
- EC50 [1]: 4940 µM
- viability at 10 µM (SF-268): 97.7%
- viability at 10 µM (NCI/ADR-RES): 100%
- viability at 10 µM (TK-10): 105%
- viability at 10 µM (T47D): 60%
- viability at 10 µM (OVCAR-8): 99.1%
- viability at 10 µM (SF-539): 116%
- EC50 [2]: 1620 µM
- EC50 [3]: 84 µM
- viability at 10 µM (SF-295): 102%
- viability at 10 µM (SK-MEL-28): 103%
- viability at 10 µM (OVCAR-3): 103%
- EC50 [4]: 1370 µM
- viability at 10 µM (Malme-3M): 98.5%
- viability at 10 µM (UACC-257): 102%
- viability at 10 µM (MDA-MB-468): 112%
- viability at 10 µM (SNB-19): 92.4%
- viability at 10 µM (SK-MEL-5): 99.7%
- viability at 10 µM (IGROV-1): 86.2%
- viability at 10 µM (LOX IMVI): 98.6%
- viability at 10 µM (SN12C): 105%
- viability at 10 µM (786-0): 108%
- viability at 10 µM (PC-3): 84.6%
- viability at 10 µM (ACHN): 80.9%
- viability at 10 µM (SK-MEL-2): 101%
- viability at 10 µM (SNB-75): 55.3%
- viability at 10 µM (SK-OV-3): 102%
- viability at 10 µM (OVCAR-4): 73.4%
- viability at 10 µM (U-251): 88.4%
